Source: PubChem
m5-HT2A agonist: mouse Htr2a agonists via beta-arrestin recruitment, primary screen, cell-based, luminescence; 5-hydroxytryptamine receptor 2A (Mus musculus), P35363; CHO-K1 mHTR2A beta-arrestin complementation; percent of 30 µM serotonin response; activation, % at 7.6 µM; 360,000 tested, 0.66% active; AID 624169, 2012;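 active = activation above a run cutoff, the mean activation of all tested compounds plus 3 SD, cut at about 14% in these data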;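 also: 0% = plate median of compound wells and 100% = 30 µM serotonin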
Target sequence (P35363 whole entry, looked up): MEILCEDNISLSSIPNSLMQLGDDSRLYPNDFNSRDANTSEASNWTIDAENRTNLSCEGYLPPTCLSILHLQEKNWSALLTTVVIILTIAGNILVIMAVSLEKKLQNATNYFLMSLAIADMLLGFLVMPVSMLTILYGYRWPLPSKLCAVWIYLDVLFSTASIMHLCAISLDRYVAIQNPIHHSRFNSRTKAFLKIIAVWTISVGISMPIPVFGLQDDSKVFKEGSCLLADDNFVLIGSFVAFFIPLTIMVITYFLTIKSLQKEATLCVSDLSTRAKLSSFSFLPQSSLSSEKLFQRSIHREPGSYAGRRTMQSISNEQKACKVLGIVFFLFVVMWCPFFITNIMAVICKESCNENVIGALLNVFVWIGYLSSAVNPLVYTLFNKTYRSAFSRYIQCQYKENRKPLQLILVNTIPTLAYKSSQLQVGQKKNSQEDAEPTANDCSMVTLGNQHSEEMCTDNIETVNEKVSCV
MC4R antagonist: MC4R antagonists of cAMP signaling, primary screen, cell-based, TR-FRET, antagonist arm of biased-ligand search | MC4R-expressing cells, MTII-stimulated cAMP, LANCE TR-FRET | inhibition, % at 6.5 µM | 360,000 tested, 0.48% active;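 active = inhibition above its plate's cutoff, the mean of tested wells on that plate plus 3 SD, cut at about 29% in these data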;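 also: 0% = Melanotan II alone and 100% = Melanotan II plus saturating MCL0020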
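Assay system: human MC4R-expressing U2OS cells; reagent: Melanotan II stimulation of cells; dosing: 6.5 µM single dose; timing: compound 30 min, challenge 1 h, detection 1 h; signal: TR-FRET cAMP assay; replicates: one well per compound, no replicates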
FXN GAA850 act: FXN promoter activators, primary screen, cell-based, luciferase luminescence, HEK293 lucGAA850 | HEK293 lucGAA850 FXN promoter luciferase reporter, 24 h; percent of 10 µM SAHA response | activation, % at 6 µM | 360,000 tested, 0.56% active | AID 540364, 2011;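 active = activation above the average of all compounds screened plus 3 SD, cutoff fixed separately per campaign, cut at about 7.5% in these data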;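 also: 0% = DMSO wells and 100% = 10 µM SAHA wells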
MC4R ag barr: MC4R agonists recruiting beta-arrestin, primary screen, cell-based, luminescence, agonist arm of biased-ligand search; 360,000 tested, 0.98% active; AID 540308, 2011; activation, % at 8.9 µM; U2OS MC4R beta-arrestin complementation; percent of melanotan II response, DMSO zero; Melanocortin receptor 4 (Homo sapiens), P32245;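 active = activation above a per-plate cutoff, the mean activation of sample wells on that plate plus 3 SD, cut at about 8% in these data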
AHR activator: AHR activators, primary screen, cell-based, luminescence, luciferase reporter, human. AHR-responsive luciferase reporter cells. activation, % at 5 µM. 320,000 tested, 2.5% active; in the data active = activation above about 47%;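 also: 0% = vehicle wells and 100% = reference agonist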
Numbers without * were called inactive; / = no result shown. Most compounds without a hit are left out; they make up all but 4.7% or so of the library.

SMILES | m5-HT2A agonist | MC4R antagonist | FXN GAA850 act | MC4R ag barr | AHR activator
CCc1ccc(N2CC(C(=O)OCc3nc4ccsc4c(=O)[nH]3)CC2=O)cc1 (centres undefined) | -4.5 | 1.9 | 1.1 | -0.9 | 0.4
C=CCC[C@@H](CCCCC)OC(=O)/C=C/[C@H](O)[C@@H](O)C[C@@H](O)CC=C | 10.9 | / | / | / | /
COc1ccc(C(=O)c2c3ccc(C(F)(F)F)cc3[n+]([O-])n2CCCN)cc1 | 3.6 | -7.0 | 3.4 | 1.2 | 64.5*
O=C(COc1ccc2c(c1)OCO2)NCc1cccs1 | 8.7 | -4.7 | 2.3 | -0.7 | 48.5*
Cc1ccc(NC(=O)Nc2ccc3c(c2)OCO3)nc1 | 6.9 | -7.0 | 1.9 | -0.1 | 12.0
Cc1c(CCOC(=O)C23CC4CC(CC(C)(C4)C2)C3)sc[n+]1Cc1ccccc1 | -7.9 | 0.8 | 3.4 | 2.4 | 0.2
CCCS(=O)(=O)NC(=O)C1(C)CCN(C(=O)Cc2ccc(OC)cc2)C1 (centres undefined) | 2.9 | 4.4 | 0.6 | -0.9 | /
CC(=O)N/C(=N/c1nc(C)cc(C)n1)Nc1cc(C)cc(C)c1 | 5.6 | 0.1 | 0.6 | -2.1 | 58.4*
COc1cccc(CNC(=O)[C@@H]2CCCN2C(=O)[C@@H]2CCCN2C(=O)c2cccc3ccccc23)c1 | -0.4 | / | / | / | /
CSCCNC(=O)C1(C)CCN1C(=O)c1cc(C)n(C)n1 (centres undefined) | 1.1 | 1.6 | 1.4 | -0.6 | /
O=C(Nc1ccc2c(c1)OCO2)c1cncc(Br)c1 | -0.8 | 12.9 | 2.8 | -1.2 | 92.7*
CCN1C[C@@H]2[C@@H]3C(=O)N(C)C(=O)[C@@H]3[C@](C)(C1=O)N2C(=O)c1ccc(Cl)c(Cl)c1 | 10.5 | 12.8 | 0.3 | 0.3 | /
Nc1nnnn1/N=C/c1ccccc1OCc1ccc(Cl)cc1 | -1.4 | -1.2 | 0.3 | 8.3* | 4.6
CCN(CC)CCNC(=O)CNC(=O)c1nn(-c2ccc(OC)cc2OC)c(=O)c2ccccc12 | 0.8 | 4.0 | 2.7 | 1.6 | 1.9
CC1C(=O)Nc2ccc(S(=O)(=O)N3CCCCCC3)cc21 (centres undefined) | 2.9 | 2.1 | -0.6 | -2.3 | -0.5
COc1cc(NC(=O)c2ccc(Cl)cc2)c(OC)cc1Cl | 0.5 | 10.9 | 0.5 | 0.4 | 60.3*
Cc1ccc(/C=N/Nc2cccc3cccnc23)c(O)c1 | 3.5 | 3.1 | 7.2 | -1.8 | 60.0*
Cc1ccccc1SCC(=O)OCC(=O)N(C)c1c(N)n(Cc2ccccc2)c(=O)[nH]c1=O | -1.0 | -2.1 | 0.7 | 1.3 | -1.2
NC(=O)c1cc([N+](=O)[O-])c(Cl)cc1NCc1ccncc1 | 0.8 | 7.3 | 2.1 | -1.9 | 10.9
Cc1c(Cl)cccc1NC(=O)CSc1nnc(C)n1CC1CCCO1 (centres undefined) | -3.0 | 4.3 | 2.5 | -1.8 | 1.1
c1cncc(-c2nc(NCCCn3ccnc3)c3ccccc3n2)c1 | -1.0 | 14.9 | 0.1 | 0.8 | 74.8*
CCCc1nc2oc3ccccc3c(=O)c2c(=O)n1-c1ccccc1 | 4.3 | -1.1 | -3.0 | -1.9 | 100.5*
Cc1nc2sccn2c1-c1nc(-c2cc3ccccc3o2)cs1 | 3.1 | 3.5 | 2.2 | 0.2 | 53.9*
Clc1ccc(CSc2cc3c(nn2)-c2ccccc2CC3)cc1 | -6.5 | -4.1 | 0.2 | 1.2 | 47.3*
CN(C)c1cc2c3ccccc3n(C)c2cc1N | -1.8 | -0.1 | 0.0 | 1.3 | /
SMILES | m5-HT2A agonist | MC4R antagonist | FXN GAA850 act | MC4R ag barr | AHR activator
COc1ccc(NC(=O)Nc2cc(C)ccc2F)cc1OC | 0.0 | 1.4 | 5.0 | -0.2 | 52.4*
COc1ccc(/C=C/C(=O)Nc2cc(=O)n(C)c(=O)n2C)cc1 | 1.3 | 8.0 | 6.1 | 2.2 | 47.2*
CCOc1ccc(N(C)S(=O)(=O)c2ccc3[nH]cc(C(=O)NCC4CCCO4)c(=O)c3c2)cc1 (centres undefined) | -0.9 | 19.6 | -2.2 | 0.1 | 56.4*
N#CCSc1ncccc1-c1nc2ccccc2[nH]1 | -4.8 | -1.9 | -1.7 | 0.6 | 73.1*
O=C(NCC(=O)N1CCN(c2ccccc2)CC1)c1ccc(Br)o1 | 1.1 | 2.9 | 1.8 | -1.6 | 4.8
CN(C)CCCN(C(=O)c1ccc2c(c1)CCCC2)c1nc2cc3c(cc2s1)OCO3 | -8.1 | -3.9 | -1.1 | 8.6* | -2.1
CCN(CC)C(=O)c1cccc(-c2csc(C(C)(O)c3ccncc3)n2)c1 (centres undefined) | 4.1 | 2.4 | -1.7 | 0.0 | /
CCOC(=O)[C@@H]1[C@H]2COc3cc(OC)ccc3[C@@H]2N2C(=O)N(c3cccc(F)c3)C(=O)[C@@]12C | -0.7 | 4.7 | 0.9 | 0.1 | 50.5*
Oc1c(Cl)cc(Cl)cc1/C=C/c1ccc2cccc(O)c2n1 | -3.2 | 16.3 | 1.2 | -4.9 | 51.3*
CC(=O)N(/N=C1\Sc2ccccc2C1=O)c1cccc(C)c1 | -3.3 | -6.7 | 1.3 | -2.2 | 76.5*
Cn1c(O)c(/C=N/Nc2ccccc2)c(=O)n(C)c1=O | -0.6 | -3.1 | -2.3 | 0.3 | 58.4*
COc1cccc(-c2sc3ccc(OC)cc3c2C#CC2(O)CCCCC2)c1 | 10.7 | 2.5 | 2.0 | -0.1 | 8.3
COc1cc(/C=C/C(=O)OCC(=O)Nc2cc(S(=O)(=O)N3CCCC3)ccc2Cl)cc(OC)c1OC | 2.9 | 8.6 | -0.1 | 0.1 | 0.1
O=C(COc1ccc(Br)cc1CO)Nc1ccc(S(=O)(=O)N2CCCCC2)cc1 | -8.1 | 12.3 | 0.2 | 0.7 | 2.3
COc1ccc(CCN2CC(C(=O)N(C)CCn3nc(C)cc3C)CCC2=O)cc1 (centres undefined) | -4.4 | -1.6 | -1.9 | -1.0 | 1.6
COc1ccc(-c2nnc(SCc3nc4ccccc4c(=O)[nH]3)o2)cc1 | -2.7 | -15.0 | -1.2 | 8.2* | 4.2
Cc1nc(N)sc1C(=O)N/N=C/c1cccnc1 | 2.0 | 0.5 | 4.6 | -0.5 | 14.3
Cc1oc2c(cc(NS(=O)(=O)c3ccc4c5c(cccc35)C(=O)N4)c3ccccc32)c1C(=O)OC(C)C | 6.2 | -0.7 | 4.1 | -3.1 | 73.6*
O=c1cccc2n1Cc1cc3ccccc3nc1-2 | 4.8 | 0.1 | 5.8 | 3.0 | 58.0*
Cc1nnc(NC(=O)CSc2nnnn2Cc2ccccc2)s1 | 5.2 | -0.9 | -0.6 | -1.2 | 6.4
O=c1cc(CSc2nnc(Nc3ccccc3)s2)nc2sccn12 | 1.2 | -0.3 | 1.4 | -1.7 | 56.6*
O=C(Cn1nc(C(F)(F)F)c2c1CCCC2)Nc1ccc2c(c1)OCO2 | -3.9 | 14.6 | -1.5 | 1.9 | 49.9*
Cc1ccc(C2=NN(C(=O)CSc3nc4ncc(Cl)cc4[nH]3)C(c3ccco3)C2)cc1 (centres undefined) | 3.1 | 0.6 | 0.7 | -1.4 | 44.1
COc1ccc(C)cc1NC(=O)C(OC(=O)c1cnc(C)cn1)c1ccccc1 (centres undefined) | -1.8 | 1.0 | 0.8 | 0.4 | 60.3*
COC(=O)c1ccc(CNC(=O)Cn2nnnc2CN(C)C(C)C)cc1 | 4.0 | 0.7 | 0.5 | -0.7 | 56.1*
CC[C@]12c3[nH]c4ccc(Cl)cc4c3CCN1C(=O)[C@@H](CC(=O)NCCc1ccccn1)C[C@@H]2C(=O)N1CCN(C(=O)C2CC2)CC1 | 5.0 | 10.0 | -1.1 | 1.8 | /
